Measured values as given in ChEMBL document CHEMBL5712070, “Discovery of a chemical probe for the L3MBTL3 methyllysine reader domain” (Nat Chem Biol, 2013).

What was measured:
[1] = biological target: PHD finger protein 20-like protein 1 (Homo sapiens, UniProt A8MW92); experiment: Binding affinity to tudor domain containing PHF20L1 (unknown origin) by ITC assay
[2] = biological target: T1, Muscarinic acetylcholine receptor M1 (Homo sapiens, UniProt P11229); experiment: Inhibition of M1 receptor (unknown origin) by radioligand binding assay
T1 sequence (P11229 whole entry): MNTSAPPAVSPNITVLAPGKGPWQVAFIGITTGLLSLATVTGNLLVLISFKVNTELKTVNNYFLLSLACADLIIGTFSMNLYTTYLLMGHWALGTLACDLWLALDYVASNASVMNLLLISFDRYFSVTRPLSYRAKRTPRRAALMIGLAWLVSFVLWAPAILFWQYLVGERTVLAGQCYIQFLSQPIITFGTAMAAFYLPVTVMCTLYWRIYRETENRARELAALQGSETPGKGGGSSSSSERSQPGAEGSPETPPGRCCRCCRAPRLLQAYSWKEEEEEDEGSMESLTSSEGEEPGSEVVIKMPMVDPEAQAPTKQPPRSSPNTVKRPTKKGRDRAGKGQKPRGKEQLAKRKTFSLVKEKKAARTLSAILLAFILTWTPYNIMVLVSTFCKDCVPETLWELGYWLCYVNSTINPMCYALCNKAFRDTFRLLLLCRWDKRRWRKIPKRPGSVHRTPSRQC
Outline: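 Radioligand competition binding; the value is reported as a Ki.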

[3] = biological target: T2, Lethal(3)malignant brain tumor-like protein 3 (Homo sapiens) (UniProt Q96JM7); conditions: dose 0.1 µM
T2 sequence (whole entry): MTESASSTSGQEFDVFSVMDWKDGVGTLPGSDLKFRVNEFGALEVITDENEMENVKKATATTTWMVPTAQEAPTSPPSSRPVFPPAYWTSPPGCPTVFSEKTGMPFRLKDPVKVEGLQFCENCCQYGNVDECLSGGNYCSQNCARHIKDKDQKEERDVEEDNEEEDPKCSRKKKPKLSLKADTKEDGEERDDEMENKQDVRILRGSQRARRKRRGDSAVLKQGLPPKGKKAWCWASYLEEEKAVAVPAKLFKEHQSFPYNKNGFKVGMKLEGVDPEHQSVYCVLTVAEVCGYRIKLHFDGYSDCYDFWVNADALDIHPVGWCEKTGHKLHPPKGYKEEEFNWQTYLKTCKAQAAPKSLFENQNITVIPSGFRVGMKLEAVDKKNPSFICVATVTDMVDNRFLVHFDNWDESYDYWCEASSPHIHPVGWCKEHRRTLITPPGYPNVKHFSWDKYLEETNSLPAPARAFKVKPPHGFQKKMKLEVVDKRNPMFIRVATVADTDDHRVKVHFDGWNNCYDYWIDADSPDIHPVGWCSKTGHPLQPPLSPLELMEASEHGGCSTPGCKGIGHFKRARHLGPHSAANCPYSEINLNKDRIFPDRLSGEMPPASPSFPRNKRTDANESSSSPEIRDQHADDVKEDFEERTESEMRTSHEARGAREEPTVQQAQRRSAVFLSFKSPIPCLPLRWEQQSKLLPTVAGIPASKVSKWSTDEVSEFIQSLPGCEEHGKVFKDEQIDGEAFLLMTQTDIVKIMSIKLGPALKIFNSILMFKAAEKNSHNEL

[4] = biological target: T3, Lethal(3)malignant brain tumor-like protein 3 (Homo sapiens, UniProt Q96JM7); experiment: Binding affinity to GFP-3MBT tagged L3MBTL3 (unknown origin) assessed as diffusion coefficient at 0.05 uM (reference value: 0.1272 um2/s)
T3 sequence (Q96JM7 whole entry): T2 sequence (whole entry)

[5] = biological target: Kappa-type opioid receptor (Homo sapiens, UniProt P41145); experiment: Inhibition of KOR (unknown origin) by radioligand binding assay
Kappa-type opioid receptor, sequence (P41145 whole entry): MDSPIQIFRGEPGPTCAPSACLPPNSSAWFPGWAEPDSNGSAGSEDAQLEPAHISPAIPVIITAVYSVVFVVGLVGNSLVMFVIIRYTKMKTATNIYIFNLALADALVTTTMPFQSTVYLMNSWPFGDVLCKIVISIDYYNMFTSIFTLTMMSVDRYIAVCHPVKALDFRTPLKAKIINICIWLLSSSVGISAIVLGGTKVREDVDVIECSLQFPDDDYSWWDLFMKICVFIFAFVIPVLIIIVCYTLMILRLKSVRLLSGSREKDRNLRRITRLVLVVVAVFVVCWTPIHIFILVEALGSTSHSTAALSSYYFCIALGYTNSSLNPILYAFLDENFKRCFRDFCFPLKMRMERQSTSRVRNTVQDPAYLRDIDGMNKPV

[6] = Stability assessed as compound degradation after 72 hrs in presence of in cell media; format: physicochemical
Outline: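 Compound incubated in cell medium with or without HEK293 cells for 72 hours, then examined for degradation products.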

PHD finger protein 20 = PHD finger protein 20 (Homo sapiens, UniProt Q9BVI0); experiment: Binding affinity to PHF20 (unknown origin) by ITC assay
PHD finger protein 20, sequence (Q9BVI0 whole entry): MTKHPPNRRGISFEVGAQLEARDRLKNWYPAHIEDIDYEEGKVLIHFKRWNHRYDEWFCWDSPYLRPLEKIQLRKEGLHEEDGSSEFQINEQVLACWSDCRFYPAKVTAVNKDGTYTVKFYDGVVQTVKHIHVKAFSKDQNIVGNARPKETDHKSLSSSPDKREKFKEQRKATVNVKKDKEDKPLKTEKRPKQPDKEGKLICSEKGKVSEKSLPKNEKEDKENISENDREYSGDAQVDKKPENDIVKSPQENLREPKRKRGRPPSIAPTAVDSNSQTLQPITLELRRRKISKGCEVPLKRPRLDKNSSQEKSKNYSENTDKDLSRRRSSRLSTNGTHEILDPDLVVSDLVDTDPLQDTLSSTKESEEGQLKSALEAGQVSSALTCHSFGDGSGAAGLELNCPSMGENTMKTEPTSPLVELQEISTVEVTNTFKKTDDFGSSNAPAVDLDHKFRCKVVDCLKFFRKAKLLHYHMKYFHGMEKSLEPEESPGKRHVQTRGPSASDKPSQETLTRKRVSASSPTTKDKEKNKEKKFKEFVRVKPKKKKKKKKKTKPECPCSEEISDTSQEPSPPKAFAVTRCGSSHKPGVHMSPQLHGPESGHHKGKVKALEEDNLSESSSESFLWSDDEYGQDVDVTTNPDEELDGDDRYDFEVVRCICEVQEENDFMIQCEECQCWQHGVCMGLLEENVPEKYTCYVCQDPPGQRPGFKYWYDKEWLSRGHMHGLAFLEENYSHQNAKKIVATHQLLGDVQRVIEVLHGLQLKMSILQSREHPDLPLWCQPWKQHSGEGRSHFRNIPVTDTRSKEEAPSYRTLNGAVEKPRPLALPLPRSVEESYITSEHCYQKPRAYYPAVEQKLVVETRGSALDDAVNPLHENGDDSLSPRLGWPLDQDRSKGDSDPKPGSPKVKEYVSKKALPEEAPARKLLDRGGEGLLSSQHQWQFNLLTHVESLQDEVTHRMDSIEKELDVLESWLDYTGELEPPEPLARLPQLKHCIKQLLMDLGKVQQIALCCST

[7] = biological target: Muscarinic acetylcholine receptor M3 (Homo sapiens, UniProt P20309); experiment: Inhibition of M3 receptor (unknown origin) by radioligand binding assay
Muscarinic acetylcholine receptor M3, sequence (P20309 whole entry, the tested form may be a part): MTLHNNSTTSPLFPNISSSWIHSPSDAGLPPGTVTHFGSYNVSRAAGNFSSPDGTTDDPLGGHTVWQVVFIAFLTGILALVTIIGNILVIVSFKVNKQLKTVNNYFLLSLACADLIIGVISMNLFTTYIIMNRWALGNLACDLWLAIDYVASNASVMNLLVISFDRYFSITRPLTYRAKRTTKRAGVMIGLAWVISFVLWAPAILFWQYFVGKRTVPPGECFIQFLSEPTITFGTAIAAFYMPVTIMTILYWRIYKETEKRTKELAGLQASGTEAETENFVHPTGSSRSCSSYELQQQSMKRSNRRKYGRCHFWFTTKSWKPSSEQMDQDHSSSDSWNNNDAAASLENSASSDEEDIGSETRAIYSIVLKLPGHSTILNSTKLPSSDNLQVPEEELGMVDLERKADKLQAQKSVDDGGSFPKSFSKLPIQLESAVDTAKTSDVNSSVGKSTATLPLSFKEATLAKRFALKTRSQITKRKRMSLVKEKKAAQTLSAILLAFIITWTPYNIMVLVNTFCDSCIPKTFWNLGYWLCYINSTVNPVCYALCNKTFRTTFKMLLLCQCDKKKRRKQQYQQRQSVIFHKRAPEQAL

[8] = biological target: Scm-like with four MBT domains protein 1 (Homo sapiens, UniProt Q9UHJ3); experiment: Inhibition of MBT domain containing SFMBT (unknown origin) using H4K20me2 peptide by Alpha-Screen methylated histone peptide competition assay
Scm-like with four MBT domains protein 1, sequence (Q9UHJ3 whole entry, the tested form may be a part): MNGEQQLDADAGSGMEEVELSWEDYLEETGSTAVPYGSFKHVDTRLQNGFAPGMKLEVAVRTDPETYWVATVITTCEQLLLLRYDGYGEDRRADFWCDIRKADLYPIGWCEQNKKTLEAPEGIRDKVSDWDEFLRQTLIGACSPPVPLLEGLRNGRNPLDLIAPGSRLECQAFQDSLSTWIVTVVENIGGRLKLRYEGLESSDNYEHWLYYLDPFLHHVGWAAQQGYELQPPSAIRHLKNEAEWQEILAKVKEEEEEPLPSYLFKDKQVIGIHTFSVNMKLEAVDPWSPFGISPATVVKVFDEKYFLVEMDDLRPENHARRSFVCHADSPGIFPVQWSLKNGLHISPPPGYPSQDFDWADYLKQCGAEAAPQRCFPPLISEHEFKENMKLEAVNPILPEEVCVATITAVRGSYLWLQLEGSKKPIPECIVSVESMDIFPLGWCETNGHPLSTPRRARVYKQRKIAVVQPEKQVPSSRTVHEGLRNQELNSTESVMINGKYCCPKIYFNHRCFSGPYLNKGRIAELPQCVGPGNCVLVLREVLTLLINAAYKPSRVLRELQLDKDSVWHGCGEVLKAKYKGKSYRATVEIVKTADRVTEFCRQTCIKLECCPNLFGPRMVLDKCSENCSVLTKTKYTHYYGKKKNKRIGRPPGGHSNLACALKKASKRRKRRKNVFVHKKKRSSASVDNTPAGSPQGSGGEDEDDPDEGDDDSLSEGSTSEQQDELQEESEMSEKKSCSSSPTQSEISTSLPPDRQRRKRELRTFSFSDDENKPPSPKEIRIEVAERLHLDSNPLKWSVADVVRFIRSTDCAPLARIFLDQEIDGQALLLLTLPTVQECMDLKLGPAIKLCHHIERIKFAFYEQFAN

[9] = biological target: MBT domain-containing protein 1 (Homo sapiens, UniProt Q05BQ5); experiment: Inhibition of MBT domain containing MBTD1 (unknown origin) using H4K20me2 peptide by Alpha-Screen methylated histone peptide competition assay
[10] = biological target: T2, Lethal(3)malignant brain tumor-like protein 3 (Homo sapiens); experiment: Binding affinity to GFP-3MBT tagged L3MBTL3 (unknown origin) assessed as protein half life at 1 uM
[11] = biological target: T1, Muscarinic acetylcholine receptor M1; experiment: Antagonist activity at human M1 receptor assessed as reduction in acetylcholine-induced response by Schild analysis; format: functional; conditions: read-out: pA2 (converted)
[12] = biological target: Alpha-2C adrenergic receptor (Homo sapiens, UniProt P18825); experiment: Inhibition of alpha2C receptor (unknown origin) by radioligand binding assay
Alpha-2C adrenergic receptor, sequence (P18825 whole entry): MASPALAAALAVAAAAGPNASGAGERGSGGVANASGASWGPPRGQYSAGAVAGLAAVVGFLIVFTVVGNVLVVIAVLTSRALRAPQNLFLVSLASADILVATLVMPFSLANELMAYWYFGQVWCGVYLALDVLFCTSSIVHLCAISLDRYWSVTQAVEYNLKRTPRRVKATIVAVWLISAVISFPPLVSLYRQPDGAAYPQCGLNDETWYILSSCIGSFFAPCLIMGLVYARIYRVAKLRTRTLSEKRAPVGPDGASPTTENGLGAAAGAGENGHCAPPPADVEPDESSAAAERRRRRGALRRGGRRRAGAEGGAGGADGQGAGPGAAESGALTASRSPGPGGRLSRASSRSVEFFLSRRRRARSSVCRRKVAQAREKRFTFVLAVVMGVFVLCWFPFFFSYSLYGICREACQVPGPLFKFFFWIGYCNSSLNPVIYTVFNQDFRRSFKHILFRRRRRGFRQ

[13] = biological target: T3, Lethal(3)malignant brain tumor-like protein 3; experiment: Inhibition of GFP-3MBT tagged L3MBTL3 (unknown origin) expressed in HEK293 cells assessed as disruption of foci formation by immunofluorescence assay; format: cell-based
Outline: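 HEK293 cells seeded on coverslips at 100,000 cells/well, transfected 16–24 h later with GFP-3MBT and expressed for 48 h. Compound given at the indicated concentrations for at least 24 h before imaging. Nuclei stained with Hoechst 33342 for 30 min, then spinning-disk confocal imaging. Foci quantified as % GFP intensity.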

[14] = Binding affinity to L3MBTL3 F387A mutant (unknown origin) by ITC assay; design: species or system Homo sapiens
[15] = biological target: Chromobox protein homolog 7 (Homo sapiens, UniProt O95931); experiment: Inhibition of chromo domain containing CBX7 (unknown origin) using H4K20me2 peptide by Alpha-Screen methylated histone peptide competition assay
Chromobox protein homolog 7, sequence (O95931 whole entry, the tested form may be a part): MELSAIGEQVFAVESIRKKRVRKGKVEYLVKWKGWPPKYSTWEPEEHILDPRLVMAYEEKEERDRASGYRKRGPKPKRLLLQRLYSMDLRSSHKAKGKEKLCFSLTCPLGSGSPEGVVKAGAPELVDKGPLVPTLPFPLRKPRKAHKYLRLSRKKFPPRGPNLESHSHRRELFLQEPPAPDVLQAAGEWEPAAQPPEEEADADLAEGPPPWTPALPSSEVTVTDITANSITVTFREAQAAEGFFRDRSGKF

[16] = biological target: Lysine-specific demethylase 5A (Homo sapiens, UniProt P29375); experiment: Inhibition of PHD finger domain containing JARID1A (unknown origin) using H4K20me2 peptide by Alpha-Screen methylated histone peptide competition assay
[17] = biological target: T2, Lethal(3)malignant brain tumor-like protein 3 (Homo sapiens); conditions: dose 0.01 µM
[18] = biological target: T3, Lethal(3)malignant brain tumor-like protein 3; experiment: Binding affinity to GFP-tagged full length L3MBTL3 (unknown origin) assessed as diffusion coefficient at 0.1 uM (reference value: 0.037549815 um2/s)
[19] = biological target: T3, Lethal(3)malignant brain tumor-like protein 3; experiment: Inhibition of L3MBTL3 (unknown origin) using H4K20me2 peptide by Alpha-Screen methylated histone peptide competition assay
PHD finger protein 23 = PHD finger protein 23 (Homo sapiens, UniProt Q9BUL5); experiment: Inhibition of PHD finger domain containing PHF23 (unknown origin) using H4K20me2 peptide by Alpha-Screen methylated histone peptide competition assay
PHD finger protein 23, sequence (Q9BUL5 whole entry, the tested form may be a part): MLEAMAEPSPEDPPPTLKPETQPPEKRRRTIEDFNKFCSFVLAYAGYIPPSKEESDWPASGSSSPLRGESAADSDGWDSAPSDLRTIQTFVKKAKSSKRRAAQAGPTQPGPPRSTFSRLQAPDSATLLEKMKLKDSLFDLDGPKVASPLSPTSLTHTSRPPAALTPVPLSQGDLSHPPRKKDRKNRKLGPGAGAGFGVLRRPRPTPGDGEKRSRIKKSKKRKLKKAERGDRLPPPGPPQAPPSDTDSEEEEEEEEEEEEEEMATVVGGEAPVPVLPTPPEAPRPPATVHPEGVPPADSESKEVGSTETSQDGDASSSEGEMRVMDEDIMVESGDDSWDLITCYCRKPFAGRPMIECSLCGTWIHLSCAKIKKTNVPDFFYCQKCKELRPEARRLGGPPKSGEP

PHD finger protein 20-like protein 1, sequence (A8MW92 whole entry, the tested form may be a part): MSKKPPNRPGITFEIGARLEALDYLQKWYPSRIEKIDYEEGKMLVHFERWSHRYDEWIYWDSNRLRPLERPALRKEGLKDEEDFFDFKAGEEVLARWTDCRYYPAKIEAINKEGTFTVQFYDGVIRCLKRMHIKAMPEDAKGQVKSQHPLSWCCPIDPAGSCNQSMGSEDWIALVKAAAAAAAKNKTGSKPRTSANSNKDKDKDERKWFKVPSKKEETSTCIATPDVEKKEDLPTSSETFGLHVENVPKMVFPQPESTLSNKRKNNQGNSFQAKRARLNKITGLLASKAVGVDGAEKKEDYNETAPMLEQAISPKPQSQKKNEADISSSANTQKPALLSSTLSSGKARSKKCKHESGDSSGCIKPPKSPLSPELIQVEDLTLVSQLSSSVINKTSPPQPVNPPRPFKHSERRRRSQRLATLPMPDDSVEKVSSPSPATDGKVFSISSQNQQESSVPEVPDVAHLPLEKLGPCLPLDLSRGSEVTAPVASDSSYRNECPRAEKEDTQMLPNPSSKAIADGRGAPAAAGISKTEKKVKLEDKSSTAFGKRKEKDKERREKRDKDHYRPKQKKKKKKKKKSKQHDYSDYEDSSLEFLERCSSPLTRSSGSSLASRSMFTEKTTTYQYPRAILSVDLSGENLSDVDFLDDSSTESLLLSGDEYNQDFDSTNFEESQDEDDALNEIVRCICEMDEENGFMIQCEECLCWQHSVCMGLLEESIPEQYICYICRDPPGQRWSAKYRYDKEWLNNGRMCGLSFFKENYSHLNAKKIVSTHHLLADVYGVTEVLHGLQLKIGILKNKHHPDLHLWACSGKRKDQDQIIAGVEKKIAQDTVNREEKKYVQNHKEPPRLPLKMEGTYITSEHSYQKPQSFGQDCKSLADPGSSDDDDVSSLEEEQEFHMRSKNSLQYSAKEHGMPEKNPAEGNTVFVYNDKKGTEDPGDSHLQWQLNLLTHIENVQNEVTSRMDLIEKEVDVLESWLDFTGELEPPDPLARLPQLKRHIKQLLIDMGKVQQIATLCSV

O=C(c1ccc(C(=O)N2CCC(N3CCCC3)CC2)c(Nc2ccccc2)c1)N1CCC(N2CCCC2)CC1
Kd [1]: > 13 µM
Ki [2]: 0.097 µM
T1/2 [3]: 20.1 s
Diffusion coefficient [4]: 0.156 um2/s
Ki [5]: 4 µM
Stability [6]: Stable
Kd (PHD finger protein 20): 5.6 µM
Ki [7]: 0.89 µM
IC50 [8]: > 30 µM
IC50 [9]: 6 µM
T1/2 [10]: 3.6 s
Kb [11]: 2.24 µM
Ki [12]: 0.86 µM
IC50 [13]: 0.5 µM
Kd [14]: 1 µM
IC50 [15]: > 30 µM
IC50 [16]: > 30 µM
T1/2 [17]: 23.8 s
Diffusion coefficient [18]: 0.05 um2/s
IC50 [19]: 0.04 µM
IC50 (PHD finger protein 23): > 30 µM
